Data as given in ChEMBL document CHEMBL5376016, “Synthesis of novel rapanone derivatives via organocatalytic reductive C-alkylation: biological evaluation of antioxidant properties, in vivo zebrafish embryo toxicity, and docking studies” (RSC Med Chem, 2024).
pIC50: −log10 of the molar value. ≈ marks a conversion by molar mass, not a printed value.

Legend:
[1] = Antioxidant activity assessed as ABTS radical scavenging activity after 6 mins by spectrophotometric analysis; type: functional
[2] = Acute toxicity in zebrafish embryo assessed as survival rate at 96 hrs post fertilization relative to control; design: species or system Danio rerio; concentration or dose not given beside the values; conditions: in vivo
In short: (§1)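 Lethality endpoints were coagulation and absence of heartbeat, checked by inverted microscope. Survival was compared with untreated embryos across three independent experiments; mean ± SD, ANOVA.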

[3] = Acute toxicity in zebrafish embryo assessed as survival rate at 20 uM measured after 96 hrs post fertilization relative to control; design: species or system Danio rerio; conditions: in vivo; in short: as §1
[4] = Antioxidant activity assessed as ABTS radical scavenging activity after 30 mins by spectrophotometric analysis; type: functional
[5] = Antioxidant activity assessed as DPPH radical scavenging activity after 20 mins by […]; type: functional
[6] = Antioxidant activity assessed as DPPH radical scavenging activity after 30 mins by spectrophotometric analysis; type: functional
In short: (§2)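 Ascorbic acid was the reference standard. For DPPH, 0.2 mM DPPH in methanol was kept in the dark, mixed with compound at 5–160 µM (DMSO stock), and incubated 30 min in the dark at room temperature, then A517 was read. %RSA = (Ac−As)/Ac×100. Triplicate runs; IC50 taken from the plot of % scavenging versus concentration.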

[7] = Acute toxicity in zebrafish embryo assessed as morphological changes by measuring bent spine at upto 160 uM measured after 96 hrs post fertilization; design: species or system Danio rerio; conditions: in vivo
In short: (§3)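 Wild-type Danio rerio embryos were exposed in milli-Q water with compound dissolved in DMSO (≤0.25 v/v final). Controls were milli-Q water and water with DMSO. Embryos were held at 26.8 ± 1 °C and scored by inverted microscope at 24–96 hpf, after exposure at 160 µM, for bent spine, yolk sac edema, pericardial edema, short tail and bent tail.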

[8] = Acute toxicity in zebrafish embryo assessed as hatching rate at 20 to 160 uM measured after 48 hrs post fertilization relative to control; design: species or system Danio rerio; conditions: in vivo, dose 20-160 µM
In short: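 Controls were water and water with 0.5% DMSO. Incubation at 26.8 ± 1 °C, 20 embryos per well. Hatching scored over 0–96 hpf under an inverted microscope. Triplicate, three independent experiments; mean ± SD; ANOVA.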

[9] = Antioxidant activity assessed as ABTS radical scavenging activity after 6 mins by spectrophotometric analysis relative to control; type: functional; design: concentration or dose not given beside the values
[10] = Acute toxicity in zebrafish embryo assessed as survival rate at 160 uM measured after 96 hrs post fertilization relative to control; design: species or system Danio rerio; conditions: in vivo; in short: as §1
[11] = Acute toxicity in zebrafish embryo assessed as morphological changes by measuring short tail at upto 160 uM measured after 96 hrs post fertilization; design: species or system Danio rerio; conditions: in vivo; in short: as §3
[12] = Antioxidant activity assessed as DPPH radical scavenging activity after 30 mins by spectrophotometric analysis relative to control; type: functional; design: concentration or dose not given beside the values; in short: as §2
[13] = Acute toxicity in zebrafish embryo assessed as morphological changes by measuring bent tail at upto 160 uM measured after 96 hrs post fertilization; design: species or system Danio rerio; conditions: in vivo; in short: as §3
[14] = Acute toxicity in zebrafish embryo assessed as morphological changes by measuring pericardial edema at upto 160 uM measured after 96 hrs post fertilization; design: species or system Danio rerio; conditions: in vivo; in short: as §3
[15] = Antioxidant activity assessed as ABTS radical scavenging activity after 30 mins by […]
[16] = Acute toxicity in zebrafish embryo assessed as morphological changes by measuring yolk sac edema at upto 160 uM measured after 96 hrs post fertilization; design: species or system Danio rerio; conditions: in vivo; in short: as §3

CCCCCCCCCCCC1=C(O)C(=O)C=C(O)C1=O [EMBELIN]
pIC50 [1]: 5.51
survival at 96 h ([2]; read-out: Activity): 70%
survival at 96 h, 20 µM [3]: 52%
IC50 [4]: 27.9 µg/mL (≈ 94.8 µM)
IC50 [5]: 0.23 µg/mL (≈ 0.781 µM)
pIC50 [6]: 5.51
Activity [7]: Toxic
Activity [8]: 75.66%
Activity [9]: 75.1%
survival at 96 h, 160 µM [10]: 70%
Activity [11]: Toxic
Activity [12]: 71.1%
Activity [13]: Toxic
Activity [14]: Toxic
IC50 [15]: 27.92 µg/mL (≈ 94.8 µM)
Activity [16]: Toxic

C#Cc1ccc(CC2=C(O)C(=O)C(CCCCCCCCCCC)=C(O)C2=O)cc1
pIC50 [1]: 5.33
survival at 96 h ([2]; read-out: Survival): > 90%
pIC50 [6]: 5.31
Activity [7]: Toxic
Activity [8]: 51.33%
Activity [9]: 52.1%
Activity [11]: Toxic
Activity [12]: 50.3%
Activity [13]: Toxic
Activity [14]: Toxic
Activity [16]: Toxic

CCCCCCCCCCCC1=C(O)C(=O)C(Cc2ccccc2Cl)=C(O)C1=O
pIC50 [1]: 5.26
survival at 96 h ([2]; read-out: Survival): > 90%
pIC50 [6]: 5.34
Activity [7]: Toxic
Activity [8]: 51.33%
Activity [9]: 52.1%
Activity [11]: Toxic
Activity [12]: 50.3%
Activity [13]: Toxic
Activity [14]: Toxic
Activity [16]: Toxic

CCCCCCCCCCCC1=C(O)C(=O)C(Cc2cccc(Oc3ccccc3)c2)=C(O)C1=O
pIC50 [1]: 5.63
survival at 96 h ([2]; read-out: Activity): 70%
survival at 96 h, 20 µM [3]: 52%
pIC50 [6]: 5.54
Activity [7]: Toxic
Activity [8]: 75.66%
Activity [9]: 80.2%
survival at 96 h, 160 µM [10]: 70%
Activity [11]: Toxic
Activity [12]: 80%
Activity [13]: Toxic
Activity [14]: Toxic
Activity [16]: Toxic
